Source: ChEMBL document CHEMBL4020840, “Synthesis and Biological Evaluation of Selenium-Containing 4-Anilinoquinazoline Derivatives as Novel Antimitotic Agents” (J Med Chem, 2018)
pIC50: −log10 of the molar value. Active and inactive are the calls of the source. No cut-off for these calls is given here.

What was measured:
[1] = test system: A549; assay: Induction of apoptosis in human A549 cells assessed as live cells at 2 nM after 24 hrs by Annexin V-FITC/propidium iodide staining based flow cytometry (reference value: 98.84%); type: functional
[2] = Selectivity index, ratio of IC50 for human LO2 cells to IC50 for human A549 cells; type: functional
How it was run: (§1)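 MTT assay in normal cells and A549: seeding at 5 × 10³ cells/well for 24 h, 48 h compound exposure, then 5 mg/mL MTT for 4 h, DMSO solubilisation and absorbance at 570 nm. IC50 values came from dose–response curves of at least three independent experiments. Selectivity ratio = IC50 in normal cells / IC50 in A549.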

[3] = Selectivity index, ratio of IC50 for HLF to IC50 for human A549 cells; how it was run: as §1
[4] = test system: A549; assay: Growth inhibition of human A549 cells after 48 hrs by MTT assay; type: functional, cell-based; settings: A549, 48 h
[5] = test system: HCT-116; assay: Growth inhibition of human HCT116 cells after 48 hrs by MTT assay; type: functional, cell-based; settings: HCT-116, 48 h
How it was run: (§2)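 MTT assay: log-phase cells plated at 5 × 10³/well for 24 h, then exposed to a range of test concentrations for 48 h. MTT (5 mg/mL) added for 4 h, formazan dissolved in DMSO, absorbance read at 570 nm. IC50 is the concentration giving 50% growth inhibition, from dose-response curves; at least three independent experiments, mean ± SE.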

[6] = test system: HepG2; assay: Growth inhibition of human HepG2 cells after 48 hrs by MTT assay; type: functional, cell-based; settings: HepG2, 48 h; how it was run: as §2
[7] = test system: MDA-MB-231; assay: Growth inhibition of human MDA-MB-231 cells after 48 hrs by MTT assay; type: functional, cell-based; settings: MDA-MB-231, 48 h; how it was run: as §2
[8] = test system: LoVo; assay: Growth inhibition of human LoVo cells after 48 hrs by MTT assay; type: functional, cell-based; how it was run: as §2
[9] = test system: RKO; assay: Growth inhibition of human RKO cells after 48 hrs by MTT assay; type: functional, cell-based; how it was run: as §2
[10] = test system: MCF7; assay: Antiproliferative activity against human MCF7 cells after 48 hrs by MTT assay; type: functional, cell-based; settings: MCF7, 48 h; how it was run: as §2
[11] = test system: HeLa; assay: Antiproliferative activity against human HeLa cells after 48 hrs by MTT assay; type: functional, cell-based; how it was run: as §2
[12] = test system: MGC-803; assay: Antiproliferative activity against human MGC803 cells after 48 hrs by MTT assay; type: functional, cell-based; settings: MGC-803, 48 h; how it was run: as §2
[13] = test system: A549/CDDP; assay: Growth inhibition of human A549/CDDP cells after 48 hrs by MTT assay; type: functional, cell-based; how it was run: as §2
[14] = Growth inhibition of human HepG2/DOX cells after 48 hrs by MTT assay; type: functional, cell-based; how it was run: as §2
[15] = Resistance factor, ratio of IC50 for human A549/CDDP cells to IC50 for human A549 cells; type: functional
How it was run: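 MTT assay: log-phase cells were seeded at 5 × 10³/well for 24 h, then exposed to a concentration series for 48 h. MTT (5 mg/mL) was added for 4 h, formazan was dissolved in DMSO, and A570 was read. IC50 values came from dose–response curves of at least three independent experiments. Resistance factor = IC50 in the resistant line / IC50 in the parental sensitive line.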

[16] = (§3) Inhibition of porcine brain tubulin polymerization measured every 60 secs for 90 mins by DAPI staining based fluorescence assay; parameters: species or system Sus scrofa
How it was run: (§4)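 Purified tubulin was tested in a kit assay. Final buffer: 80 mM PIPES sesquisodium (pH 6.9), 2.0 mM MgCl₂, 0.5 mM EGTA, 1 mM GTP, 10.2% glycerol. Compound (0.1–10 μM) was prewarmed at 37 °C for 1 min before tubulin was added. DAPI reporter fluorescence (ex 340 / em 410 nm) was read every 60 s for 90 min. Area under the curve gave percent inhibition versus control and the IC50.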

[17] = Antiproliferative activity against HLF after 48 hrs by MTT assay; type: cell-based; settings: Homo sapiens; how it was run: as §2
[18] = test system: A549; assay: Cell cycle arrest in human A549 cells assessed as accumulation at G2/M phase at 4 nM after 12 hrs by propidium iodide staining based flow cytometry (reference value: 10.13%); type: functional
How it was run: (§5)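 A549 seeded in six-well plates at 3 × 10⁵ cells/well and treated for 12 or 24 h; vehicle 0.01% DMSO. Cells fixed overnight in ice-cold 70% ethanol, treated with RNase A at 37 °C for 30 min, then stained with PI at 4 °C for 30 min. About 10 000 events acquired by flow cytometry at 488 nm; three experiments.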

[19] = test system: A549; assay: Cell cycle arrest in human A549 cells assessed as accumulation at G2/M phase at 4 nM after 24 hrs by propidium iodide staining based flow cytometry (reference value: 10.13%); type: functional; how it was run: as §5
[20] = test system: A549; assay: Induction of apoptosis in human A549 cells assessed as early apoptotic cells at 2 nM after 24 hrs by Annexin V-FITC/propidium iodide staining based flow cytometry (reference value: 0.98%); type: functional
[21] = test system: A549; assay: Induction of apoptosis in human A549 cells assessed as late apoptotic cells at 2 nM after 24 hrs by Annexin V-FITC/propidium iodide staining based flow cytometry (reference value: 0.08%); type: functional
[22] = test system: A549; assay: Induction of apoptosis in human A549 cells assessed as necrotic cells at 2 nM after 24 hrs by Annexin V-FITC/propidium iodide staining based flow cytometry (reference value: 0.10%); type: functional
[23] = test system: A549; assay: Induction of apoptosis in human A549 cells assessed as live cells at 4 nM after 24 hrs by Annexin V-FITC/propidium iodide staining based flow cytometry (reference value: 98.84%); type: functional
[24] = test system: A549; assay: Induction of apoptosis in human A549 cells assessed as early apoptotic cells at 4 nM after 24 hrs by Annexin V-FITC/propidium iodide staining based flow cytometry (reference value: 0.98%); type: functional
[25] = test system: A549; assay: Induction of apoptosis in human A549 cells assessed as late apoptotic cells at 4 nM after 24 hrs by Annexin V-FITC/propidium iodide staining based flow cytometry (reference value: 0.08%); type: functional
[26] = test system: A549; assay: Induction of apoptosis in human A549 cells assessed as necrotic cells at 4 nM after 24 hrs by Annexin V-FITC/propidium iodide staining based flow cytometry (reference value: 0.10%); type: functional
[27] = test system: A549; assay: Induction of apoptosis in human A549 cells assessed as live cells at 2 nM after 48 hrs by Annexin V-FITC/propidium iodide staining based flow cytometry (reference value: 98.49%); type: functional
[28] = test system: A549; assay: Induction of apoptosis in human A549 cells assessed as early apoptotic cells at 2 nM after 48 hrs by Annexin V-FITC/propidium iodide staining based flow cytometry (reference value: 1.48%); type: functional
[29] = test system: A549; assay: Induction of apoptosis in human A549 cells assessed as late apoptotic cells at 2 nM after 48 hrs by Annexin V-FITC/propidium iodide staining based flow cytometry (reference value: 0.03%); type: functional
[30] = test system: A549; assay: Induction of apoptosis in human A549 cells assessed as necrotic cells at 2 nM after 48 hrs by Annexin V-FITC/propidium iodide staining based flow cytometry relative to control; type: functional
[31] = test system: A549; assay: Induction of apoptosis in human A549 cells assessed as live cells at 4 nM after 48 hrs by Annexin V-FITC/propidium iodide staining based flow cytometry (reference value: 98.49%); type: functional
[32] = test system: A549; assay: Induction of apoptosis in human A549 cells assessed as early apoptotic cells at 4 nM after 48 hrs by Annexin V-FITC/propidium iodide staining based flow cytometry (reference value: 1.48%); type: functional
[33] = test system: A549; assay: Induction of apoptosis in human A549 cells assessed as late apoptotic cells at 4 nM after 48 hrs by Annexin V-FITC/propidium iodide staining based flow cytometry (reference value: 0.03%); type: functional
[34] = test system: A549; assay: Induction of apoptosis in human A549 cells assessed as necrotic cells at 4 nM after 48 hrs by Annexin V-FITC/propidium iodide staining based flow cytometry relative to control; type: functional
[35] = test system: L02; assay: Antiproliferative activity against human LO2 cells after 48 hrs by MTT assay; type: cell-based; settings: L02, 48 h; how it was run: as §2
[36] = test system: BJ; assay: Antiproliferative activity against human BJ cells after 48 hrs by MTT assay; type: cell-based; how it was run: as §2
[37] = Selectivity index, ratio of IC50 for human BJ cells to IC50 for human A549 cells; type: functional; how it was run: as §1
[38] = species on record: Sus scrofa; assay: as §3; how it was run: as §4
[39] = test system: A549; assay: Cell cycle arrest in human A549 cells assessed as accumulation at G2/M phase up to 24 hrs by propidium iodide staining based flow cytometry; type: functional; how it was run: as §5
[40] = test system: A549; assay: Cell cycle arrest in human A549 cells assessed as decrease in G1 phase at 4 nM up to 24 hrs by propidium iodide staining based flow cytometry; type: functional; how it was run: as §5
[41] = test system: A549; assay: Cell cycle arrest in human A549 cells assessed as decrease in S phase at 4 nM up to 24 hrs by propidium iodide staining based flow cytometry; type: functional; how it was run: as §5
[42] = test system: A549; assay: Induction of apoptosis in human A549 cells assessed as upregulation of Bax level at 2 to 4 nM after 24 to 48 hrs by Western blot method; type: functional, cell-based
How it was run: (§6)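 A549 seeded in 60 mm dishes at 5 × 10⁵ cells and treated for 24 or 48 h. Lysed in RIPA buffer on ice for 30 min and spun at 12 500g. Protein measured by BCA; 40 μg run on 8−12% SDS−PAGE and moved to nitrocellulose. Blocked in 5% milk, primary antibodies at 4 °C overnight, HRP secondary 2 h, ECL detection.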

[43] = test system: A549; assay: Induction of apoptosis in human A549 cells assessed as upregulation of Bad level at 2 to 4 nM after 24 to 48 hrs by Western blot method; type: functional, cell-based; how it was run: as §6
[44] = test system: A549; assay: Induction of apoptosis in human A549 cells assessed as downregulation of Bcl2 level at 2 to 4 nM after 24 to 48 hrs by Western blot method; type: functional, cell-based; how it was run: as §6
[45] = test system: A549; assay: Antimigratory activity against human A549 cells assessed as suppression of wound healing at 4 nM after 24 hrs by phase contrast microscopic method; type: functional, cell-based
How it was run: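 Scratch wound assay: A549 plated at 5 × 10⁴ cells/dish and grown 24 h before scraping with a 10 μL tip. Medium then swapped to serum-free DMEM containing compound (4 nM) for 24 h. After a PBS wash, wound images taken at 0 and 24 h; at least three independent experiments.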

SMILES: C[Se]c1ccc(N(C)c2nc(C)nc3ccccc23)cc1F
- Activity [1]: 85.06%
- Ratio IC50 [2]: 8
- Ratio IC50 [3]: 9.5
- pIC50 [4]: 8.70
- pIC50 [5]: 8.22
- pIC50 [6]: 8.40
- pIC50 [7]: 8.30
- pIC50 [8]: 8.05
- pIC50 [9]: 8.15
- pIC50 [10]: 8.05
- pIC50 [11]: 8.30
- pIC50 [12]: 8.15
- pIC50 [13]: 7.96
- pIC50 [14]: 8.30
- Ratio IC50 [15]: 3.67
- pIC50 [16]: 5.90
- pIC50 [17]: 7.72
- Activity [18]: 60.89%
- Activity [19]: 79.71%
- Activity [20]: 10.96%
- Activity [21]: 2.46%
- Activity [22]: 1.52%
- Activity [23]: 60.27%
- Activity [24]: 36.98%
- Activity [25]: 1.97%
- Activity [26]: 0.78%
- Activity [27]: 63.84%
- Activity [28]: 12.22%
- Activity [29]: 16.6%
- Activity [30]: 7.34%
- Activity [31]: 34.36%
- Activity [32]: 27.52%
- Activity [33]: 25.29%
- Activity [34]: 12.82%
- pIC50 [35]: 7.80
- pIC50 [36]: 7.72
- Ratio IC50 [37]: 9.5

SMILES: Cc1nc(N(C)c2ccc([Se]C#N)cc2)c2ccccc2n1
- inhibition [38]: Dose-dependent effect
- Activity [39]: Dose-dependent effect
- Activity [40]: Active
- Activity [41]: Active
- Activity [42]: Active
- Activity [43]: Active
- Activity [44]: Active
- Activity [45]: Active
